For series [1], the system named is Cavia porcellus. Nature of the series: Antibronchospatic activity determined by histamine stimulated bronchospasm inhibition in guinea pigs after(i.v.) administration. The class given is functional, Bronchiole. The method, boiled down: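 Guinea pigs, Konzett–Rössler preparation. Bronchospasm was induced with histamine. Compound was given iv (1 mL/kg) 1 min before the agonist, dissolved in saline or saline with slight excess HCl or CH3SO3H (pH 3.5–4). Three doses were tested in duplicate, chosen to give 20–90% inhibition. ID75 was read graphically from log dose–response curves.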

Series [2] deals with Rattus norvegicus. The series can be described thus: Inhibition of mast cell degranulation was assessed in female albino rats at a dose of 29 umol/kg iv. In kind it is functional.
Series [3] can be described thus: In vivo toxicity in mouse after oral administration with 10% aqueous acacia gum. The class given is organism-based. The procedure, abridged: (§1)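 Female albino mice, 20-30 g. Compound given orally as solution or suspension in 10% aqueous acacia gum, 10 animals per dose. Deaths recorded over 7 days.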
In series [4] the test system is Rattus norvegicus. The series can be described thus: Rat PCA Test(50% inhibition of spot areas)in the female albino rats after oral administration in 10% aqueous acacia gum. In kind it is functional. The note with it: read-out: ID50 (the source's name). The method, boiled down: (§2)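 Female rats (200-250 g) were passively sensitized by ventral intradermal anti-egg-albumin antiserum. This was raised in rats by intramuscular 1% egg albumin plus ip H. pertussis vaccine, with serum taken at 12 days. After 24 h, groups of 10 were dosed orally with compound or vehicle (10 mL/kg). At 60 min, iv challenge used 0.3% egg albumin with 1% Evans blue. Blued areas were measured after 30 min.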

Series [5] is described as follows: In vivo toxic effect was determined in mouse after intraperitoneal administration with 10% aqueous acacia gum; value ranges from 1.73-3.04. The class given is toxicity, organism-based. Conditions: ip; call rule not given here. The method, boiled down: (§3)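 Female albino mice (20-30 g), 10 animals per dose, dosed intraperitoneally with compound in solution or suspension; compounds tested as salts unless noted. Mortality was recorded over 7 days.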

In series [6] the test system is Rattus norvegicus. The series can be described thus: Rat PCA Test(50% inhibition of spot areas)in the female albino rats after (ip) administration in 10% aqueous acacia gum; value ranges from 57-105. In kind it is functional. Conditions: read-out: ID50 (the source's name). The method, boiled down:
(§4)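 Female albino rats (200–250 g) received intradermal ventral injections of rat anti-egg-albumin antiserum; donors were raised with egg albumin im plus H. pertussis ip, and serum was taken at 12 days. 24 h later, compound was given ip in 10% acacia gum (10 mL/kg), 10 rats/group. Challenge 30 min later was iv 0.3% egg albumin plus 1% Evans blue. Blued areas were measured 30 min after challenge.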

Series [7] is described as follows: In vivo toxic effect was determined in mouse after intraperitoneal administration with 10% aqueous acacia gum; value ranges from 0.43-0.73. In kind it is toxicity, organism-based. Conditions: ip. The method, boiled down: as §3
Series [8] has as its system Rattus norvegicus. Nature of the series: Rat PCA Test(50% inhibition of spot areas)in the female albino rats after (ip) administration in 10% aqueous acacia gum. The class given is functional. Conditions: read-out: ID50 (the source's name). The method, boiled down:
as §4

The nature of series [9]: In vivo toxic effect was determined in mouse after oral administration with 10% aqueous acacia gum; value ranges from 0.84-1.62. The class given is toxicity, organism-based. The method, boiled down:
as §1

The subject of series [10] is Rattus norvegicus. Nature of the series: Inhibition of mast cell degranulation was assessed in female albino rats at a dose of 2 umol/kg iv. The class given is functional.
Series [11] relates to Rattus norvegicus. The series can be described thus: Rat PCA Test(50% inhibition of spot areas)in the female albino rats after oral administration in 10% aqueous acacia gum; value ranges from 1.7-2.4. The class given is functional. Conditions: read-out: ID50 (the source's name). The method, boiled down:
as §2

The nature of series [12]: In vivo toxic effect was determined in mouse after oral administration with 10% aqueous acacia gum; value ranges from 0.50-0.68. In kind it is toxicity, organism-based.
Series [13] is described as follows: In vivo toxic effect was determined in mouse after intraperitoneal administration with 10% aqueous acacia gum; value ranges from 0.29-0.42. Conditions: ip. The class given is toxicity, organism-based. The method, boiled down: as §3
Series [14] deals with Rattus norvegicus. Nature of the series: Rat PCA Test(50% inhibition of spot areas)in the female albino rats after (ip) administration in 10% aqueous acacia gum; value ranges from 20-94. In kind it is functional. Conditions: read-out: ID50 (the source's name). The method, boiled down:
as §4

The test system of series [15] is Mus musculus. The series can be described thus: In vivo toxic effect was determined in mouse after intraperitoneal administration with 10% aqueous acacia gum; NA means poorly absorbed. Conditions: ip. In kind it is toxicity, organism-based. The method, boiled down: as §3
Series [16] can be described thus: In vivo toxic effect was determined in mouse after oral administration with 10% aqueous acacia gum; value ranges from 0.68-1.24. The class given is toxicity, organism-based. The procedure, abridged:
as §1

Series [17] relates to Rattus norvegicus. Nature of the series: Rat PCA Test(50% inhibition of spot areas)in the female albino rats after (ip) administration in 10% aqueous acacia gum; value ranges from 114-198. The class given is functional. Conditions: read-out: ID50 (the source's name). The method, boiled down: as §4
Series [18] in a line: In vivo toxic effect was determined in mouse after intraperitoneal administration with 10% aqueous acacia gum; value ranges from 0.85-1.18. In kind it is toxicity, organism-based. Conditions: ip. The method, boiled down:
as §3

Series [19] in a line: In vivo toxic effect was determined in mouse after intraperitoneal administration with 10% aqueous acacia gum; value ranges from 5.14-9.14. The class given is toxicity, organism-based. Conditions: ip. The method, boiled down:
as §3

The structures appear in SMILES notation.

The values that follow come from ChEMBL document CHEMBL1123658, “1-(2-pyridinyl)piperazine derivatives with antianaphylactic, antibronchospastic, and mast cell stabilizing activities” (J Med Chem, 1987).

Usually inhibition in vivo stands for how much of the control response was suppressed. A high value points to a response far below the control. A word on the LD50: it is the dose at which mortality reaches 50%. High values mean lower toxicity, low ones greater toxicity.

For `CC(=O)c1ccccc1NC(=O)CCN1CCN(c2ccccn2)CC1.Cl.Cl`, the ID75 in [1] was found to be 0.89 µM/kg. In series [2], this compound registered an inhibition in vivo at 29 µmol/kg of 0%. The LD50 was over 6910 µmol/kg in series [3] and 2300 µmol/kg in series [5]. Moreover, the ED50 in [4] is over 230 µmol/kg; in series [6], 77 µmol/kg.
As for `Cl.Cl.O=C(CCN1CCN(c2ccccn2)CC1)Nc1cccc(C(F)(F)F)c1`, the values for the LD50 in series [7] and in series [9] were 560 µmol/kg and 1170 µmol/kg, respectively. The compound further displayed an ID75 in series [1] of 0.65 µM/kg. In series [8], the ED50 is over 55 µmol/kg.
In [10], `CN1CCC(=C2c3ccccc3CC(=O)c3sccc32)CC1` [KETOTIFEN] displayed an inhibition in vivo at 2 µmol/kg of 22%. Also, the ED50 in series [11] was determined as 2 µmol/kg. The LD50 in [12] is 580 µmol/kg; in [13], 350 µmol/kg. In [1], this compound registered an ID75 of 0.0015 µM/kg.
As to `Br.CC(=O)c1ccc(NC(=O)CCN2CCN(c3ccc(Br)cn3)CC2)cc1`, the LD50 in series [3] is over 7000 µmol/kg; in series [15], “Not Active”. Moreover, the ED50 in [4] was over 230 µmol/kg; in [14], 43 µmol/kg.
`Cl.Nc1cccc(NC(=O)CCN2CCN(c3ccccn3)CC2)c1`: the values for the LD50 in series [16] and in series [18] were 850 µmol/kg and 900 µmol/kg, respectively. In series [17], the ED50 was determined as 148 µmol/kg. This compound returned an ID75 in series [1] of 0.61 µM/kg.
As for `CCOC(=O)CC(C)N1CCN(c2ccccn2)CC1.Cl.Cl` (stereo unspecified), the LD50 in series [19] amounted to 6850 µmol/kg. In addition, the ID75 in [1] stood at 4.14 µM/kg. Further, in series [8], the ED50 was over 857 µmol/kg.
